Results as given in article PMC2803432 (Current Chemical Genomics, 2008).
Each block holds one molecule with its values, some of them ahead of it. Residues, ends and D or L forms follow the SMILES beside them. No end group written: not given here.

Assays:
14-3-3 proteins = details: cited from earlier work
14-3-3γ [1] = biological target: T1, 14-3-3γ (Homo sapiens, UniProt P61981); test: AlphaScreen direct binding of biotin-pS259-Raf-1 to GST-14-3-3γ; details: increasing GST-14-3-3γ and biotin-pS259-Raf-1 with both beads
T1 sequence (P61981 1-247): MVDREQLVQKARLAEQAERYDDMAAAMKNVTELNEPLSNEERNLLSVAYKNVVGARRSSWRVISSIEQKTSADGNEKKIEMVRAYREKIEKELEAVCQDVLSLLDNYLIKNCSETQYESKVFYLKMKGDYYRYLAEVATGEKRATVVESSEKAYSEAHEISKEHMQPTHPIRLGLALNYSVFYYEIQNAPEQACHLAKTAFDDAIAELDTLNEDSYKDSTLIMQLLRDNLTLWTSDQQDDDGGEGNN
In short: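 Biotinylated pS259-Raf-1 peptide (LSQRSTpSTPNVHM) was titrated with purified GST-14-3-3γ; Z' runs used 100 nM peptide. Anti-GST acceptor beads were added and incubated 30 min, then streptavidin donor beads for 1.5 h. Luminescence was read under dim light. Background wells held one binding component.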

14-3-3γ [2] = biological target: T1, 14-3-3γ; test: AlphaScreen direct binding of GST-R18 to biotin-14-3-3γ; details: GST-R18 5 nM to 500 nM; biotin-14-3-3γ 5 nM or 10 nM
In short: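 His-14-3-3γ expressed in E. coli BL21(DE3), Ni2+-column purified, desalted, then biotinylated with sulfo-NHS-LC-biotin. GST-R18 expressed in E. coli. Anti-GST acceptor beads added, then streptavidin donor beads 30 min later. Read after 1.5 h at room temperature under dim light. Background wells held one component. Triplicate, mean ± SD.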

biotinylated His-14-3-3γ [3] = biological target: biotinylated His-14-3-3γ (UniProt P61981); test: AlphaScreen or HTRF
GST-14-3-3γ [4] = biological target: GST-14-3-3γ (UniProt P61981); test: AlphaScreen or HTRF
GST-14-3-3γ [5] = biological target: T2, GST-14-3-3γ (UniProt P61981 1-247); test: AlphaScreen or HTRF
T2 sequence (looked up): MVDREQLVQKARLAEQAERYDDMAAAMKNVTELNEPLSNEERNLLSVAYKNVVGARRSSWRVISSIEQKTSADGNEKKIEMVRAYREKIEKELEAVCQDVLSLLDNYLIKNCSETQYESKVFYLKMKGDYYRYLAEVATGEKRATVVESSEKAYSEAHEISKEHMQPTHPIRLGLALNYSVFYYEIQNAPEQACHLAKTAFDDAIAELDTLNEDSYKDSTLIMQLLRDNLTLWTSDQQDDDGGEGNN

biotinylated His-14-3-3γ [6] = biological target: T3, biotinylated His-14-3-3γ (UniProt P61981 1-247, biotin (EZ-Link sulfo-NHS-LC-biotin; sites not stated)); test: AlphaScreen or HTRF
T3 sequence (looked up): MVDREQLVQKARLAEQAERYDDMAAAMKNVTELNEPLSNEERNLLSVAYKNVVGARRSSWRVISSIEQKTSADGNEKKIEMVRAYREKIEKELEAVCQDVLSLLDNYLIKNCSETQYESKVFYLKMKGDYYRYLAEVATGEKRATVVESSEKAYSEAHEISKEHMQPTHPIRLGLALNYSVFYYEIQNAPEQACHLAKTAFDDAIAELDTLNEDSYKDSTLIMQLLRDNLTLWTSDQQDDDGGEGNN

IC50 (biotinylated His-14-3-3γ [3]): 549 nM
IC50 (GST-14-3-3γ [4]): 535 nM
Molecule: pS967-ASK1 peptide

IC50 (GST-14-3-3γ [5]): 35.7 ± 1.1 nM
IC50 (biotinylated His-14-3-3γ [6]): 28 ± 1.1 nM
Molecule: PHCVPRDLSWLDLEANMCLP [untagged R18 peptide]

More lines, now with the values behind:

Molecule: CSCC[C@H](NC(=O)[C@H](CC(N)=O)NC(=O)[C@H](C)NC(=O)[C@H](CCC(=O)O)NC(=O)[C@H](CC(C)C)NC(=O)[C@H](CC(=O)O)NC(=O)[C@H](CC(C)C)NC(=O)[C@H](Cc1c[nH]c2ccccc12)NC(=O)[C@H](CO)NC(=O)[C@H](CC(C)C)NC(=O)[C@H](CC(=O)O)NC(=O)[C@H](CCCNC(=N)N)NC(=O)[C@@H]1CCCN1C(=O)[C@@H](NC(=O)[C@H](CS)NC(=O)[C@H](Cc1c[nH]cn1)NC(=O)[C@@H]1CCCN1)C(C)C)C(=O)N[C@@H](CS)C(=O)N[C@@H](CC(C)C)C(=O)N1CCC[C@H]1C(=O)O [R18] (H-PHCVPRDLSWLDLEANMCLP-OH; N-terminus and C-terminus assumed)
effect of GST fusion on efficacy of R18 for 14-3-3 binding (14-3-3 proteins; GST fusion of R18, ref [10]): no detectable effect on the efficacy of R18 for 14-3-3 binding
competition with natural proteins for binding of 14-3-3 (in words) (14-3-3 proteins; ref [17]): can effectively compete with other natural proteins for the binding of 14-3-3 proteins
affinity for 14-3-3 proteins (in words) (14-3-3 proteins; unphosphorylated peptide from phage display, ref [10]): exhibits a high affinity for 14-3-3 proteins

Molecule: Biotin-LSQRSTpSTPNVHM [biotin-pS259-Raf-1]
Alpha signal with increasing concentration (in words) (14-3-3γ [1]): dose-dependent increase in Alpha signal

Molecule: GST-R18: GST-tagged R18 protein-peptide fusion, purified from bacterial cells (PHCVPRDLSWLDLEANMCLP; cysteine pairing not given here; also: GST tag fused, end not given here)
Alpha signal with increasing concentration (in words) (14-3-3γ [2]): induced the robust production of Alpha signal in a dose-dependent manner
